# Source: ChEMBL document CHEMBL4513216, “Probing the Open Global Health Chemical Diversity Library for Multistage-Active Starting Points for Next-Generation Antimalarials” (ACS Infect Dis, 2020)
# Assay: Toxicity liver stage against HepG2, at 10uM
# Format: cell-based
# Parameters: test concentration 10 uM, cell line HepG2-A16-CD81EGFP
# Details: human, HepG2-A16-CD81EGFP cells; read-out: INHIBITION
# In short: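 Uninfected HepG2-A16-CD81EGFP cells, 3 × 10^3 per well, 1536-well, plated on prespotted compound at 10 μM final, parasite-free screening media added to match infected plates; puromycin 10 μM positive, DMSO 0.5% negative; run in parallel with 48 h PbLuc assay at 37 °C, 5% CO2; viability by CellTiter-Glo luminescence, normalized to controls.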
row,Compound,cytotoxicity at 10 µM
1,Cc1cccc(NC(=O)C2CC(=O)n3cnnc3S2)c1 (configuration not stated),2.37%
2,CCC(=O)N1CCCc2c(cnn2C)C1,3.12%
3,CS(=O)(=O)NC[C@H]1OC[C@@H](NC2CCC(F)(F)CC2)[C@@H]1O,0.644%
4,CN1Cc2cc(F)ccc2N(CC(O)C(F)(F)F)CCC1=O (configuration not stated),1.06%
5,O=C(NCCC(O)c1ccco1)c1ccco1 (configuration not stated),7.94%
6,O=S(=O)(NCCC(O)c1ccoc1)c1ccc(Cl)s1 (configuration not stated),-0.847%
7,Cc1cccc(CS(=O)(=O)NCc2nn(C)c3c2CCCC3)c1,2.37%
8,Cc1nc(-c2cnn(C)c2)nc2c1CN(C(=O)c1cccnc1)CC2,2.68%
9,CCS(=O)(=O)N1CCc2cc(C(=O)N(C)C)c(NCC3CC3)nc2CC1,0.0623%
10,Cc1ccc(C(=O)N2CCc3ncnc(-c4cnn(C)c4)c3CC2)o1,2.11%
11,N#Cc1ccc(C(=O)N2C[C@H](OCc3cccnc3)[C@H]3COC[C@H]32)cc1,5.38%
12,Cc1noc([C@@H]2C[C@H]3OCC[C@H]3N(S(=O)(=O)c3ccccc3)C2)n1,-126%
13,Cc1nc(-c2ccccc2F)sc1C(=O)N1CCC(=O)CC1,-7.42%
14,COc1ccc(S(=O)(=O)N2CCCC3(CCCN3S(C)(=O)=O)C2)cc1 (configuration not stated),-0.908%
15,CCc1ncnc2c1CCN(C(=O)Cc1ccccn1)CC2,-8.75%
16,CC(C)c1ncc(CN2CCCC(CO)C2)cn1 (configuration not stated),-1.49%
17,OCc1cn(Cc2cccc(C(F)(F)F)c2)nn1,8.02%
18,CC(NC(=O)N1CCS(=O)(=O)CC1)c1c(F)cccc1Cl (configuration not stated),3.54%
19,COC(=O)c1ncccc1N1CCC(C(O)c2ccccc2)CC1 (configuration not stated),-4.11%
20,O=C(c1cnc(-c2ccccc2)s1)N1CCC2(CC1)OCCO2,2.42%
21,CCC(=O)NC(CC(C)C)c1cccs1 (configuration not stated),6.18%

row,Compound,cytotoxicity at 10 µM
1,CC(CNC(=O)c1cccnc1O)Cn1cccn1 (configuration not stated),0.144%
2,CC(C)c1ocnc1C(=O)N1CCC2(CC1)OCCO2,0.0416%
3,CC(=O)c1sc(C(NC(=O)c2ccccc2)C2CC2)nc1C (configuration not stated),-15.5%
4,CCOc1ccc2cc(C(=O)NCCC(=O)N(C)C)[nH]c2c1,-6.16%
5,Cc1ccccc1C1(CNCc2cnc(N3CCOCC3)nc2)CC1,-8.23%
6,Cc1csc(C2CCCN(C(=O)c3cnn4ccc(C)nc34)C2)n1 (configuration not stated),2.56%
7,O=C(CS(=O)(=O)Cc1ccc(F)cc1)NCc1ccccc1F,5.96%
8,Cc1ccc(OCC(=O)NCc2sccc2C)nc1,-0.509%
9,O=c1c2cccnc2cnn1CC(O)c1ccc(F)c(F)c1 (configuration not stated),-7.44%
10,CN(CCCc1cc(-c2cccc(F)c2)n[nH]1)C(=O)CCn1cncn1,-132%
11,COCCN(Cc1cccs1)C(=O)C1CCCN(C(N)=O)C1 (configuration not stated),6.4%
12,O=C(c1cccnc1)N(CCO)Cc1cc(Br)ccc1F,12.7%
13,COC(=O)c1cccc(S(=O)(=O)NC(=O)CC2CCCC2)c1,-9.68%
14,O=C(CCc1nc(C2CC2)no1)c1ccc2c(c1)OCCO2,-7.04%
15,O=C(COc1ccccc1NCc1ccc(F)cc1)N1CCOCC1,-2.82%
16,CN(CC(N)=O)C(=O)c1csc(Br)c1,3%
17,c1cncc(-c2nc3c(c(NCC4(c5ccncc5)CC4)n2)CCC3)c1,7.77%
18,COCC(NC(=O)NCc1cccc(C#N)c1)c1ccco1 (configuration not stated),2.7%
19,Cn1cccc(NC(=O)N2CCC(CSc3ccccc3)C2)c1=O (configuration not stated),40.2%
20,CS(=O)(=O)N1CCCC12CCN(Cc1ccoc1)CC2,-3.98%
21,O=C(c1ccoc1)N1CC[C@H]2C[C@@H](c3ccncn3)O[C@@H]2C1,-76.1%

row,Compound,cytotoxicity at 10 µM
1,CCn1nc(CC(C)C)cc1C(=O)NCCCN1CCOCC1,1.6%
2,COc1ccc(Cn2c(CCc3c(C)n[nH]c3C)n[nH]c2=O)cc1,-144%
3,Cc1ccccc1OCC1CCCN(C(=O)Cc2c[nH]c(=O)[nH]c2=O)C1 (configuration not stated),-136%
4,CC(C)c1nccn1CC(=O)Nc1ccnn1C(C)C(C)C (configuration not stated),1.11%
5,O=C(O)[C@@H]1CN(CC(=O)N2CCCCCC2)C[C@H]1c1ccc(F)cc1,-3.24%
6,Cc1ncsc1CCN(C)C(=O)CN1CC2(CCNCC2)OC1=O,-7.33%
7,CCc1nc(CN(C)C(=O)CSC)no1,2.25%
8,Cc1nnc(CCNC(=O)[C@H]2CNC[C@@H](C(=O)N3CCCC3)C2)s1,-113%
9,COc1c(C)cc(C(C(=O)O)N(C)Cc2ccn[nH]2)cc1C (configuration not stated),2.82%
10,CN(C)C(=O)c1nc(CN2CC(c3ccccc3)CC2=O)no1 (configuration not stated),0.624%
11,CC(C)n1cnnc1CN(C)C(=O)c1ccc[nH]1,-0.371%
12,CC(C)[C@@H]1CN(Cc2c[nH]nc2-c2ccc(F)cc2)C[C@H]1NS(C)(=O)=O,-0.882%
13,O=C1OCCN1Cc1ccc(C(F)(F)F)cc1F,-0.419%
14,c1cc2c(cc1CN1CCC(Cc3noc(C4CC4)n3)CC1)OCCO2,14.9%
15,CCc1nc(C)c(C(=O)N[C@@H]2c3ccccc3C[C@@H]2O)o1,4.57%
16,Cc1ccc(CN2CC[C@@]3(O)CCN(S(=O)(=O)N(C)C)C[C@H]3C2)cc1C,-1.42%
17,N[C@@H]1c2ccccc2C2(CCN(C(=O)c3ccccc3O)CC2)[C@H]1O,6.38%
18,COc1ccc(CCN2C(=O)O[C@@H]3CN(C4CCOCC4)C[C@@H]32)cc1,6.86%
19,Cc1ncc(S(C)(=O)=O)c(C2CCCNC2)n1 (configuration not stated),1.17%
20,CS(=O)(=O)c1ccc(C(=O)NCCNc2ncccn2)cc1,-5.15%
21,Cc1nc(C)n(CC2CN(CCOc3cccc(C#N)c3)CCO2)n1 (configuration not stated),-13.2%

row,Compound,cytotoxicity at 10 µM
1,Cn1cc(NC(=O)C2CC(c3ccccc3)C2)ccc1=O (configuration not stated),-4.42%
2,COc1ncccc1C(=O)N1CCCC(n2ccnc2)C1 (configuration not stated),-5.1%
3,Cn1cc(CN2CCCN(C(=O)c3sccc3C#N)CC2)cn1,-1.37%
4,COc1ccsc1C(=O)N1CCCC(n2nc(C)cc2C)C1 (configuration not stated),-9.41%
5,Cc1cc(C)n(C2CCCN(C(=O)Cc3cccs3)C2)n1 (configuration not stated),-20.8%
6,Cc1cnc(C(=O)N2CCCN(c3nc(C)cs3)CC2)cn1,-8.81%
7,O=C(Cc1csc(-c2ccco2)n1)N1CCSCC1,-16.2%
8,NC(=O)NC(=O)CCN1CCCN(c2nccs2)CC1,11.1%
9,Cc1cc(C)n(CC2CCCCN2CCCS(N)(=O)=O)n1 (configuration not stated),6.28%
10,O=C(Cc1ccccn1)N1CCN(C(=O)c2cccc3[nH]ncc23)CC1,-2.48%
11,Cn1cnnc1C1CCCN(C(=O)NCCc2ccccc2F)C1 (configuration not stated),-1.88%
12,Cc1noc(C2CN(Cc3ccc4c(c3)CCO4)C2)n1,-0.478%
13,Cc1noc([C@H]2C[C@@H]3CCN(CC4CC4)C[C@H]3O2)n1,-7.23%
14,COc1cc(CNCC(O)c2ccc(C)cc2)cc2c1OCO2 (configuration not stated),-0.282%
15,O=C(c1cscn1)N1CCC2(CCN(Cc3cccs3)CC2)C1,3.91%
16,CN(C)CCN1CCc2c(nnn2C)C1COCc1ccccc1 (configuration not stated),-90.3%
17,Cc1nc(CN2C(=O)C[C@@H]3[C@@H]2CCN3CC2CCOCC2)cs1,-135%
18,Cc1ccc(NC2COC3(CCN(Cc4ccn(C)n4)CC3)C2)nn1 (configuration not stated),-1.68%
19,O=C(Nc1cnccn1)[C@H]1CC[C@@H]2[C@@H](CCN2Cc2ccccn2)O1,-139%
